Screens deposited in PubChem BioAssay by several laboratories.
XBP1 UPR activ – adaptive UPR (XBP1) activation. CHO-XBP1 luciferase reporter, IRE1-XBP1 UPR activation, luminescence; percent of tunicamycin response, DMSO as zero. activation, % at 20 µM. 330,000 tested, 0.33% active;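 active means versus positive control, 20 µM dose yields 30% or more activation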;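 further: 100% = tunicamycin at 10 µg/mL and 0% = DMSO only wells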
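assay system = CHO-XBP1 luciferase reporter cells | amount = 1000 cells/well | buffer or medium = F12 plus 10% FBS | compound dosing = single point, 20 µM final compound, 1% DMSO | incubation = 16-18 h cell attachment at 37 °C, then 6 h compound exposure | detection = Steady-Glo luminescence read | controls = tunicamycin 10 µg/mL and vehicle-only wells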
CHOP UPR activ – apoptotic UPR (CHOP) activation; CHO-CHOP luciferase reporter, luminescence; percent of tunicamycin response over DMSO baseline; activation, % at 10 µM; 330,000 tested, 0.34% active; AID 449763;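 active means at 10 µM dose, activation of 40% or more, normalized to positive control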;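 further: 100% = tunicamycin at 10 µg/mL and 0% = DMSO alone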
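assay system = CHO CHOP reporter cells | amount = 500 CHO-CHOP cells per well | buffer or medium = F12 with 10% FBS | incubation = 16-18 h cell attachment, then 6 h compound exposure, 37 °C | detection = luminescence read with Steady-Glo | read-out = percent activation relative to tunicamycin control | controls = tunicamycin high control, DMSO low control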
PvdQ acylase – P. aeruginosa PvdQ acylase inhibition; purified PvdQ acylase, fluorescence plate reader; inhibition, % at 10 µM; 340,000 tested, 0.063% active; in the data active means inhibition above about 30%, passing the limit was not always enough;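 further: 0% = vehicle neutral wells and 100% = reference inhibitor wells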
CHOP inh – inhibitors of CHOP induction in ER stress response; inhibition, % at 10 µM; 220,000 tested, 3.8% active; AID 2732; CHO-K1 CHOP-promoter luciferase, tunicamycin-induced, 15-18 h;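 active means compounds that reduced the stress-induced luciferase reporter signal by more than about 70% of percent inhibition, limit read from the data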;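 further: 0% = tunicamycin plus vehicle and 100% = wells without tunicamycin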
Active calls of the source: *; · = no result given. This excerpt belongs to a sample that is enriched for hits.

SMILES | XBP1 UPR activ | CHOP UPR activ | PvdQ acylase | CHOP inh
O=C(CSc1nc2ccccc2c(=O)n1Cc1ccc(Cl)cc1)NCc1cccs1 | -3 | 0 | -9 | 73*
CC(C)Oc1ccc(C(=O)Nc2ccc(Cl)c(S(=O)(=O)Nc3ccc(Cl)cc3)c2)cc1 | -1 | 2 | -11 | 71*
CCc1ccc(-c2nc(CN3CCC(C(=O)NCc4ccccc4OC)CC3)c(C)o2)cc1 | 5 | 3 | -5 | 79*
COc1ccccc1NC(CC(=O)c1ccccc1)C(=O)OCC(=O)c1ccc(C)cc1 (centres undefined) | -2 | 3 | 1 | 12
CC(=O)OCCN(Cc1ccccc1)Cc1ccc2c(c1)OCO2 | -2 | 0 | -6 | 70*
COc1ccccc1NC(=O)Cn1c(=O)n(-c2ccccc2)c(=O)c2oc3ccccc3c21 | -3 | 3 | -7 | 81*
COc1ccc(C(=O)c2ccc(Br)cc2)cc1 | 0 | 4 | -14 | 76*
Cc1cc(-c2nnc(SCC(=O)c3ccc(F)cc3)o2)no1 | -3 | 2 | -3 | 2
Cc1ccc(SCC(=O)O/N=C(\N)c2cccnc2)cc1 | 2 | 0 | -10 | ·
Cc1ccc(NC(=O)c2cc(S(=O)(=O)N3CCCCC3)ccc2N2CCOCC2)cc1S(=O)(=O)N(C)C | · | · | -14 | ·
O=C1/C(=C/c2cccnc2)Oc2cc(OS(=O)(=O)c3ccc(Cl)cc3)ccc21 | 0 | 2 | -13 | 78*
OC(c1cccc(Cl)c1)c1nccc2ccccc12 (centres undefined) | -3 | -1 | 35* | ·
COc1ccc(/C=C/C(=O)c2ccc(Cl)s2)cc1O | 0 | 11 | -12 | 85*
O=C(Cn1ncc(Cl)c(Cl)c1=O)NC1CCCCC1 | -1 | 39 | -18 | ·
O=c1oc(-c2ccc(F)cc2)nc2ccsc12 | 0 | 6 | 70* | -9
Cc1cccc(NC(=O)CSc2nc3nc4c(cc3c(=O)n2-c2ccccc2)CCCC4)c1 | 2 | 5 | 6 | 80*
Cc1onc(-c2ccccc2)c1C(=O)NC1CCC(C)CC1 (centres undefined) | -3 | -1 | -6 | ·
O=C1N/C(=C/c2ccc(Br)s2)C(=O)N1c1ccccc1 | 3 | 1 | 0 | 96*
COc1ccc(C(=O)/C=C/Nc2ccc(S(=O)(=O)Nc3cccc(C(C)=O)c3)cc2)cc1 | 1 | 8 | -10 | 79*
CN(C)c1ccc(-c2nn3c(C4CCCCC4)nnc3s2)cc1 | 1 | 0 | -11 | 93*
O=C(CSc1ccccc1)Nc1ccc(-c2nc3ccccc3[nH]2)cc1 | 10 | 3 | -11 | 94*
O=C(CSc1nc(N2CCCCC2)nc(N2CCCCC2)n1)Nc1nccs1 | 0 | -2 | 6 | 77*
COc1cccc(NS(=O)(=O)c2cc(C)sc2C)c1 | -2 | 3 | 9 | 75*
CC1CC(C)CN(CCOc2ccccc2-c2ccccc2)C1 (centres undefined) | 1 | 2 | -1 | 93*
Cc1cc(NC(=O)c2ccccc2Cl)no1 | -3 | 3 | -8 | -11
SMILES | XBP1 UPR activ | CHOP UPR activ | PvdQ acylase | CHOP inh
NS(=O)(=O)c1ccc(NCc2ccccc2OCc2ccccc2F)cc1 | 1 | 0 | -15 | 31
O=C(c1ccccc1)c1c[nH]c(C(=O)NNc2cccc(Cl)n2)c1 | -4 | 1 | -6 | 14
O=C(N/N=C/C=C/c1cccc([N+](=O)[O-])c1)C(O)c1ccccc1 (centres undefined) | 0 | 3 | 8 | 17
Cc1cccc(C)c1Nc1c(-c2ccccn2)nc2ccccn12 | 4 | 8 | -9 | 71*
Cc1cc(C)c(OCC(=O)OC(C)C(=O)NCc2ccccc2)c(C)c1 (centres undefined) | 1 | 0 | -6 | ·
O=C(NCCN1CCc2ccccc2C1)C1CC(=O)N(C2CCCC2)C1 (centres undefined) | -2 | 0 | -10 | 89*
CCCSc1nc2c(cnn2-c2ccccc2)c(=O)[nH]1 | 2 | -1 | -10 | 80*
O=C(O)c1cc(-c2c[nH]c3ccccc23)nc2ccc3ccccc3c12 | 1 | 0 | 3 | -20
Cc1cccc2sc(NC(=O)C3CCN(S(=O)(=O)c4cc([N+](=O)[O-])ccc4Cl)CC3)nc12 | 0 | 9 | 3 | 70*
CC(=O)N1c2ccc(S(=O)(=O)N3CCCCC3)cc2CC1C(=O)Nc1ccc(C)cc1 (centres undefined) | -7 | 1 | -9 | ·
COc1ccc(CC(=O)NCC(=O)N/N=C/c2sccc2C)cc1 | -4 | 2 | 0 | ·
CCOc1cc(/C=N\NC(=O)Cn2nc([N+](=O)[O-])cc2C)ccc1OCc1cccc2ccccc12 | 4 | 4 | -4 | 88*
CCOC(=O)Cc1csc(NC(=O)C(C)c2ccc([N+](=O)[O-])cc2)n1 (centres undefined) | -1 | -2 | 7 | 9
O=C(COc1ccccc1Cl)NCc1ccccc1 | -1 | 5 | -16 | ·
COC(=O)C1=C(C)N(C)C(=S)NC1c1ccc(Cl)cc1 (centres undefined) | -1 | -1 | -19 | 0
COc1ccc(C(=O)NC(C)c2ccccc2)cc1Br (centres undefined) | -5 | -2 | 7 | 8
Cc1cc(C)c(NC(=S)N(CCc2ccncc2)C(C)C)c(C)c1 | -2 | -3 | -8 | 14
Cc1ccc(C(=O)Nc2cc3ccccc3oc2=O)cc1 | -7 | -8 | -9 | 104*
Cn1c2ccccc2c(=O)c2c(=O)n(-c3ccccc3)c(C3CCCCC3)nc21 | -1 | 3 | 3 | 35
CCCCCCNC(=O)c1c(O)c2ccccc2[nH]c1=O | 1 | 1 | -17 | 88*
CCCN(CCC)C(=O)CC(c1ccccc1)c1cc(Br)ccc1O (centres undefined) | 0 | -1 | -8 | 92*
CC(C)(C)N/N=C1\CC(c2ccccc2)Oc2ccccc21 (centres undefined) | 1 | 1 | 10 | 73*
CCOc1ccc(-n2c(SCC(=O)Nc3ccccc3CC)nc3n[nH]c(C)c3c2=N)cc1 | 8 | -1 | · | 28
CSc1nc(Oc2ccc3ccccc3c2)c2ccccc2n1 | 0 | -2 | 7 | -29
CCCCCn1c(SCCCC)nc2c1c(=O)[nH]c(=O)n2C | 7 | 0 | -2 | 69
Cc1ccc(S(=O)(=O)N2CCN(c3nc4ccccc4nc3-n3nc(C)cc3C)CC2)cc1 | 1 | 3 | -4 | 73*
COC(=O)c1cccc2c1-c1ccccc1/C2=N\NC(N)=O | 4 | -1 | -12 | ·
O=S1(=O)CC/C(=N/Nc2ccc(C(F)(F)F)cn2)c2cc(F)ccc21 | -2 | -2 | 9 | 95*
O=C1N(Nc2ccccc2)C(c2ccc(Br)cc2)C12CCCCC2 (centres undefined) | 0 | 2 | -8 | 73*
CC(C)(C)CC(C)(C)NC(=S)NC1CCN(Cc2ccccc2)CC1 | 3 | 0 | -1 | 71*
